Source: ChEMBL document CHEMBL4689842, “EUbOPEN Chemogenomics Library wave 1” (2021)

Columns and labels:
HEK-293T = test: Multiplex assay against HEK293T; assay type: toxicity, cell-based; conditions: human;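 on Population Tubulin-Different-Phenotype (%): share of the cells with healthy nuclei that show this phenotype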
Method in brief: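 Values for tubulin, mitochondrial-mass and membrane-permeability phenotypes are per cents of cells with healthy nuclei. These cells were identified by CellPathfinder machine-learning gating of live cells that had been stained at seeding with Hoechst33342, BioTracker Green Microtubule Cytoskeleton Dye, MitoTracker Red and Annexin V Alexa Fluor 680 and imaged on a CQ1 microscope at 37°C and 5% CO2 after compound addition. The gating first set Hoechst high-intensity objects apart from normal cells, then split normal cells into healthy, pyknosed or fragmented nuclei, and pyknosed cells into mitotic or apoptotic.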

Fibroblast = test: Incucyte cell viability with human fibroblast; assay type: toxicity, cell-based; conditions: 10 µM, compound concentration 10 uM; further: filed as whole numbers so only -1 and 0 and 1 occur
[1] = 12 h, 1 µM, compound concentration 1 uM, replicate 1
[2] = 12 h, 1 µM, compound concentration 1 uM, replicate 2
[3] = 12 h, 10 µM, compound concentration 10 uM, replicate 1
[4] = 12 h, 10 µM, compound concentration 10 uM, replicate 2
[5] = 24 h, 1 µM, compound concentration 1 uM, replicate 1
[6] = 24 h, 1 µM, compound concentration 1 uM, replicate 2
[7] = 24 h, 10 µM, compound concentration 10 uM, replicate 1
[8] = 24 h, 10 µM, compound concentration 10 uM, replicate 2
[9] = 48 h, 1 µM, compound concentration 1 uM, replicate 1
[10] = 48 h, 1 µM, compound concentration 1 uM, replicate 2
[11] = 48 h, 10 µM, compound concentration 10 uM, replicate 1
[12] = 48 h, 10 µM, compound concentration 10 uM, replicate 2

CC(/C=C1\SC(=S)N(CCCC(=O)Nc2ccc(C(=O)O)c(O)c2)C1=O)=C\c1ccccc1
Population Apoptotic (%) (HEK-293T; [1]): 38%
Population Fragmented Nuclei (%) (HEK-293T; [1]): 11%
Population Healthy Nuclei (%) (HEK-293T; [1]): 34%
Population Hoechst High Intensity Objects (%) (HEK-293T; [1]): 9%
Population Membrane Permeable-Phenotype (%) (HEK-293T; [1]): 3%
Population Mitochondria Different-Phenotype (%) (HEK-293T; [1]): 68%
Population Mitotic Cells (%) (HEK-293T; [1]): 61%
Population Normal (%) (HEK-293T; [1]): 90%
Population Pyknosed Nuclei (%) (HEK-293T; [1]): 53%
Population Tubulin-Different-Phenotype (%) (HEK-293T; [1]): 34%
Total Cell Count (HEK-293T; [1]): 251
Population Apoptotic (%) (HEK-293T; [2]): 5%
Population Fragmented Nuclei (%) (HEK-293T; [2]): 2%
Population Healthy Nuclei (%) (HEK-293T; [2]): 44%
Population Hoechst High Intensity Objects (%) (HEK-293T; [2]): 2%
Population Membrane Permeable-Phenotype (%) (HEK-293T; [2]): 9%
Population Mitochondria Different-Phenotype (%) (HEK-293T; [2]): 20%
Population Mitotic Cells (%) (HEK-293T; [2]): 94%
Population Normal (%) (HEK-293T; [2]): 97%
Population Pyknosed Nuclei (%) (HEK-293T; [2]): 52%
Population Tubulin-Different-Phenotype (%) (HEK-293T; [2]): 21%
Total Cell Count (HEK-293T; [2]): 242
Population Apoptotic (%) (HEK-293T; [3]): 40%
Population Fragmented Nuclei (%) (HEK-293T; [3]): 10%
Population Healthy Nuclei (%) (HEK-293T; [3]): 35%
Population Hoechst High Intensity Objects (%) (HEK-293T; [3]): 13%
Population Membrane Permeable-Phenotype (%) (HEK-293T; [3]): 6%
Population Mitochondria Different-Phenotype (%) (HEK-293T; [3]): 65%
Population Mitotic Cells (%) (HEK-293T; [3]): 59%
Population Normal (%) (HEK-293T; [3]): 86%
Population Pyknosed Nuclei (%) (HEK-293T; [3]): 54%
Population Tubulin-Different-Phenotype (%) (HEK-293T; [3]): 34%
Total Cell Count (HEK-293T; [3]): 255
Population Apoptotic (%) (HEK-293T; [4]): 8%
Population Fragmented Nuclei (%) (HEK-293T; [4]): 5%
Population Healthy Nuclei (%) (HEK-293T; [4]): 50%
Population Hoechst High Intensity Objects (%) (HEK-293T; [4]): 1%
Population Membrane Permeable-Phenotype (%) (HEK-293T; [4]): 5%
Population Mitochondria Different-Phenotype (%) (HEK-293T; [4]): 5%
Population Mitotic Cells (%) (HEK-293T; [4]): 91%
Population Normal (%) (HEK-293T; [4]): 98%
Population Pyknosed Nuclei (%) (HEK-293T; [4]): 43%
Population Tubulin-Different-Phenotype (%) (HEK-293T; [4]): 8%
Total Cell Count (HEK-293T; [4]): 269
Population Apoptotic (%) (HEK-293T; [5]): 41%
Population Fragmented Nuclei (%) (HEK-293T; [5]): 13%
Population Healthy Nuclei (%) (HEK-293T; [5]): 41%
Population Hoechst High Intensity Objects (%) (HEK-293T; [5]): 13%
Population Membrane Permeable-Phenotype (%) (HEK-293T; [5]): 1%
Population Mitochondria Different-Phenotype (%) (HEK-293T; [5]): 53%
Population Mitotic Cells (%) (HEK-293T; [5]): 58%
Population Normal (%) (HEK-293T; [5]): 86%
Population Pyknosed Nuclei (%) (HEK-293T; [5]): 45%
Population Tubulin-Different-Phenotype (%) (HEK-293T; [5]): 26%
Total Cell Count (HEK-293T; [5]): 263
Population Apoptotic (%) (HEK-293T; [6]): 16%
Population Fragmented Nuclei (%) (HEK-293T; [6]): 5%
Population Healthy Nuclei (%) (HEK-293T; [6]): 62%
Population Hoechst High Intensity Objects (%) (HEK-293T; [6]): 1%
Population Membrane Permeable-Phenotype (%) (HEK-293T; [6]): 13%
Population Mitochondria Different-Phenotype (%) (HEK-293T; [6]): 10%
Population Mitotic Cells (%) (HEK-293T; [6]): 84%
Population Normal (%) (HEK-293T; [6]): 98%
Population Pyknosed Nuclei (%) (HEK-293T; [6]): 32%
Population Tubulin-Different-Phenotype (%) (HEK-293T; [6]): 30%
Total Cell Count (HEK-293T; [6]): 315
Population Apoptotic (%) (HEK-293T; [7]): 41%
Population Fragmented Nuclei (%) (HEK-293T; [7]): 11%
Population Healthy Nuclei (%) (HEK-293T; [7]): 38%
Population Hoechst High Intensity Objects (%) (HEK-293T; [7]): 16%
Population Membrane Permeable-Phenotype (%) (HEK-293T; [7]): 2%
Population Mitochondria Different-Phenotype (%) (HEK-293T; [7]): 60%
Population Mitotic Cells (%) (HEK-293T; [7]): 58%
Population Normal (%) (HEK-293T; [7]): 83%
Population Pyknosed Nuclei (%) (HEK-293T; [7]): 49%
Population Tubulin-Different-Phenotype (%) (HEK-293T; [7]): 50%
Total Cell Count (HEK-293T; [7]): 261
Population Apoptotic (%) (HEK-293T; [8]): 7%
Population Fragmented Nuclei (%) (HEK-293T; [8]): 2%
Population Healthy Nuclei (%) (HEK-293T; [8]): 72%
Population Hoechst High Intensity Objects (%) (HEK-293T; [8]): 1%
Population Membrane Permeable-Phenotype (%) (HEK-293T; [8]): 13%
Population Mitochondria Different-Phenotype (%) (HEK-293T; [8]): 5%
Population Mitotic Cells (%) (HEK-293T; [8]): 92%
Population Normal (%) (HEK-293T; [8]): 98%
Population Pyknosed Nuclei (%) (HEK-293T; [8]): 24%
Population Tubulin-Different-Phenotype (%) (HEK-293T; [8]): 23%
Total Cell Count (HEK-293T; [8]): 356
Population Apoptotic (%) (HEK-293T; [9]): 31%
Population Fragmented Nuclei (%) (HEK-293T; [9]): 19%
Population Healthy Nuclei (%) (HEK-293T; [9]): 40%
Population Hoechst High Intensity Objects (%) (HEK-293T; [9]): 10%
Population Membrane Permeable-Phenotype (%) (HEK-293T; [9]): 4%
Population Mitochondria Different-Phenotype (%) (HEK-293T; [9]): 24%
Population Mitotic Cells (%) (HEK-293T; [9]): 68%
Population Normal (%) (HEK-293T; [9]): 89%
Population Pyknosed Nuclei (%) (HEK-293T; [9]): 40%
Population Tubulin-Different-Phenotype (%) (HEK-293T; [9]): 26%
Total Cell Count (HEK-293T; [9]): 330
Population Apoptotic (%) (HEK-293T; [10]): 3%
Population Fragmented Nuclei (%) (HEK-293T; [10]): 4%
Population Healthy Nuclei (%) (HEK-293T; [10]): 83%
Population Hoechst High Intensity Objects (%) (HEK-293T; [10]): 3%
Population Membrane Permeable-Phenotype (%) (HEK-293T; [10]): 9%
Population Mitochondria Different-Phenotype (%) (HEK-293T; [10]): 3%
Population Mitotic Cells (%) (HEK-293T; [10]): 96%
Population Normal (%) (HEK-293T; [10]): 96%
Population Pyknosed Nuclei (%) (HEK-293T; [10]): 11%
Total Cell Count (HEK-293T; [10]): 570
Population Apoptotic (%) (HEK-293T; [11]): 49%
Population Fragmented Nuclei (%) (HEK-293T; [11]): 17%
Population Healthy Nuclei (%) (HEK-293T; [11]): 44%
Population Hoechst High Intensity Objects (%) (HEK-293T; [11]): 12%
Population Membrane Permeable-Phenotype (%) (HEK-293T; [11]): 2%
Population Mitochondria Different-Phenotype (%) (HEK-293T; [11]): 26%
Population Mitotic Cells (%) (HEK-293T; [11]): 50%
Population Normal (%) (HEK-293T; [11]): 87%
Population Pyknosed Nuclei (%) (HEK-293T; [11]): 37%
Population Tubulin-Different-Phenotype (%) (HEK-293T; [11]): 29%
Total Cell Count (HEK-293T; [11]): 339
Population Apoptotic (%) (HEK-293T; [12]): 12%
Population Fragmented Nuclei (%) (HEK-293T; [12]): 7%
Population Healthy Nuclei (%) (HEK-293T; [12]): 86%
Population Hoechst High Intensity Objects (%) (HEK-293T; [12]): 3%
Population Membrane Permeable-Phenotype (%) (HEK-293T; [12]): 9%
Population Mitochondria Different-Phenotype (%) (HEK-293T; [12]): 3%
Population Mitotic Cells (%) (HEK-293T; [12]): 87%
Population Normal (%) (HEK-293T; [12]): 96%
Population Pyknosed Nuclei (%) (HEK-293T; [12]): 6%
Population Tubulin-Different-Phenotype (%) (HEK-293T; [12]): 16%
Total Cell Count (HEK-293T; [12]): 675
Growth Rate (Fibroblast; 0 h, replicate number 1, timepoint 0 hours): 0
Growth Rate (Fibroblast; 6 h, replicate number 2, timepoint 6 hours): 0
Growth Rate (Fibroblast; 12 h, replicate number 2, timepoint 12 hours): 0
Growth Rate (Fibroblast; 18 h, replicate number 1, timepoint 18 hours): 1
Growth Rate (Fibroblast; 18 h, replicate number 2, timepoint 18 hours): 0
Growth Rate (Fibroblast; 24 h, replicate number 1, timepoint 24 hours): 1
Growth Rate (Fibroblast; 24 h, replicate number 2, timepoint 24 hours): 0
